Assay [1] concerns CCRF-CEM. Nature of the assay: Cytotoxicity against human daunorubicin-resistant CEM cells after 72 hrs by MTT assay. Type of assay: cell-based. The method in brief:
(§1)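 Cells seeded at 2500–30,000 cells/well and left 24 h at 37 °C, 5% CO₂, then fourfold dilution series in duplicate for 72 h. MTT for 4 h, formazan dissolved in 10% SDS (pH 5.5), OD read at 540 nm against controls. Mean of three independent experiments.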
Background: Formazan colour is commonly taken as a measure of viable cells.

The subject of assay [2] is K562. Nature of the assay: Cytotoxicity against human paclitaxel-resistant K562 cells after 72 hrs by MTT assay. Type of assay: functional, cell-based. The settings on record: K562, 72 h. The method in brief: as §1
Assay [3] has as its system K562. The experiment in a line: Cytotoxicity against human K562 cells after 72 hrs by MTT assay. Type of assay: functional, cell-based. The following applies: K562, 72 h.
In assay [4] the test system is A549. Nature of the assay: Cytotoxicity against human A549 cells after 72 hrs by MTT assay. Type of assay: functional, cell-based. The following applies: A549, 72 h.
For assay [5], the system named is CCRF-CEM. The experiment in a line: Cytotoxicity against human CEM cells after 72 hrs by MTT assay. Type of assay: cell-based.

Usually IC50 stands for the midpoint of a concentration-inhibition curve. A low value points to inhibition by little substance.

Consider `COc1cc(/C(=N\Nc2ccccc2)c2nc(-c3ccc(Cl)cc3)n[nH]c2=O)cc(OC)c1OC`, for which the half-maximal inhibitory concentration (IC50) was found to be 37.7 µM in assay [1]; 33.1 µM in assay [2]; 17.5 µM in assay [3]; 22.1 µM in assay [4]; 10.8 µM in assay [5].
As for `COc1cc(Cc2nc(-c3ccc(Cl)cc3)n[nH]c2=O)cc(OC)c1OC`, the 50% inhibitory concentration (IC50) turned out to be 14.6 µM in assay [1]; 24.7 µM in assay [2]; 9.63 µM in assay [3]; 15.8 µM in assay [4]; 12.9 µM in assay [5].
Regarding `COc1cc(/C(=N\Nc2ccccc2)c2nc(-c3ccccc3)n[nH]c2=O)cc(OC)c1OC`, the IC50 in assay [1] amounted to 18.2 µM; in assay [2] it was 19.3 µM; in assay [3] it was 11.5 µM; in assay [4], 7.14 µM; in assay [5], 10.6 µM.
Turning to `COc1ccc(N/N=C(\c2cc(OC)c(OC)c(OC)c2)c2nc(-c3ccc(Cl)cc3)n[nH]c2=O)cc1`, the half-maximal inhibitory concentration (IC50) in assay [1] is 9.16 µM; in assay [2], 8.33 µM; in assay [3] it was 7.5 µM; in assay [4], 2.34 µM; in assay [5], 9.49 µM.
On the same counts, the results for `COc1cc(N/N=C(\c2cc(OC)c(OC)c(OC)c2)c2nc(-c3cc(OC)c(OC)c(OC)c3)n[nH]c2=O)cc(OC)c1OC` are 158 µM, 118 µM, 94.3 µM, 162 µM and 53.8 µM.
Regarding `COc1ccc(-c2nnc3c(n2)c(-c2cc(OC)c(OC)c(OC)c2)nn3-c2ccc(OC)cc2)cc1`, the IC50 worked out at 118 µM in assay [1]; 229 µM in assay [2]; 186 µM in assay [3]; 113 µM in assay [4]; 124 µM in assay [5].

The values are drawn from ChEMBL document CHEMBL1153887, “Cyclocondensation reaction of heterocyclic carbonyl compounds. Part XIII: synthesis and cytotoxic activity of some 3,7-diaryl-5-(3,4,5-trimethoxyphenyl)pyrazolo[4,3-e][1,2,4]triazines” (Eur J Med Chem, 2009).
